# Compound activity as filed in PubChem.
# Mcl1-Bid inh = Mcl-1/Bid interaction inhibition; TR-FRET Mcl-1/Bid-Dy647 peptide binding, 1536-well; inhibition, % at 21.7 µM; 220,000 tested, 0.97% active; AID 1021;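 active means compounds that cut the binding signal by more than half at the single screening dose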;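 further: His-tagged Mcl-1 with europium anti-His antibody binding Bid BH3 peptide; 0% = Mcl-1 plus peptide wells and 100% = peptide-only wells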
# RBBP9 inhibitor = inhibitors of human serine hydrolase RBBP9; O75884; recombinant RBBP9, FP-Rh probe fluorescence polarization; inhibition, % at 7.94 µM; 220,000 tested, 0.2% active;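 active means inhibition above the campaign mean of all tested compounds plus 3 SD, cut at about 14% in these data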;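 further: plate controls were DMSO wells with RBBP9 for no effect and wells lacking RBBP9 protein for full effect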
# Target sequence (O75884 whole entry, looked up): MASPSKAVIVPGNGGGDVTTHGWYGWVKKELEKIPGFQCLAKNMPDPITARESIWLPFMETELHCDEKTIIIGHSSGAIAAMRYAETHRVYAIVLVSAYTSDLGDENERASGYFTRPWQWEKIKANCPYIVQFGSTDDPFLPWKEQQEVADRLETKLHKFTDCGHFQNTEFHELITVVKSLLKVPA
#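 Measured by: FP readout at 525/598 nm; material: recombinant human RBBP9; also added: Serine-hydrolase probe FP-Rh, 375 nM pre-mixing; medium: Tris buffer pH 8.0, NaCl, Pluronic; replication: one well per compound; doses: one concentration, 7.94 µM nominal, 0.794% DMSO; timing: preincubation 30 min plus labeling 45 min at 25 °C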
# Mcl1 Noxa PPI = Mcl-1/Noxa interaction inhibition; Q07820; TR-FRET Mcl-1/Noxa peptide binding, 2 h; inhibition, % at 21.7 µM; 220,000 tested, 1.5% active; AID 1022;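 active means compounds that cut the protein-peptide binding signal by more than 50% relative to plate controls in a single-dose test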;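 further: His-tagged Mcl-1 with rhodamine Noxa BH3 peptide and terbium anti-His antibody; 0% = Mcl-1 plus Noxa peptide wells and 100% = peptide-only wells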
# MCL1-BIM inh = inhibitors of human MCL1 binding to BIM-BH3 peptide; 320,000 tested, 0.68% active; AID 2057; GST-MCL1 / FITC-Bim-BH3 fluorescence polarization; inhibition, % at 10.9 µM; Q07820;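 active means inhibition above the mean inhibition of all tested compounds plus 3 SD, set per campaign, cut at about 40% in these data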;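 further: 0% = DMSO wells and 100% = unlabeled Bim-BH3 peptide control; higher means more loss of mP so more displacement of Bim peptide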
# Bim-Mcl-1 = disrupts Bim peptide binding to human Mcl-1 | Bead-based flow cytometry, Bim peptide-Mcl-1 binding | inhibition, % at 10 µM | 190,000 tested, 0.1% active | AID 1009; in the data active means inhibition above about 40%;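 further: 0% = no compound tracer wells and 100% = peptide blocker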
# EBV gp42 block = inhibitors of Epstein-Barr virus glycoprotein 42 | Q1HVG2 | Fluorescence polarization binding assay, mP read-out | inhibition, % (tested at 21.74 µM) | 220,000 tested, 0.42% active | AID 1085; in the data active means inhibition above about 50%
# Target sequence (Q1HVG2 whole entry, looked up): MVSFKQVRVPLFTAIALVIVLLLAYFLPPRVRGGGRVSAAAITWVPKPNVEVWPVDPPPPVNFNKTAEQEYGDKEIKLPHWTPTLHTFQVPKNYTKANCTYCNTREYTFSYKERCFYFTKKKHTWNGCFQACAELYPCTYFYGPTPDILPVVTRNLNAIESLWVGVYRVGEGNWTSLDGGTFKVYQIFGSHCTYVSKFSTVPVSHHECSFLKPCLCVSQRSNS
# Active calls of the source: *; · = not tested or not shown. Only some compounds are listed: those with a hit (about 2.2% of all), similar ones and a draw of the others.
SMILES,Mcl1-Bid inh,RBBP9 inhibitor,Mcl1 Noxa PPI,MCL1-BIM inh,Bim-Mcl-1,EBV gp42 block
Cc1ccccc1NC(C)C(=O)N/N=C/c1c[nH]c2ccccc12 (configuration not stated),-32.5,1.6,8.8,-1.5,-1.0,-10.0
COCCN1C=C2C(=O)C(C)(OC(=O)CCC(=O)OC)C(=O)C=C2C=C1C1CC1 (configuration not stated),-117.2,·,5.6,29.9,·,14.4
CC(C)CCNC(=O)c1ccc(-n2cnc3cccnc32)cc1,·,·,·,6.0,·,·
COc1cccc(-c2cc(C(=O)Nc3nc4ccccc4s3)c3ccccc3n2)c1,-1.4,-36.5,-4.5,6.4,-2.0,-5.1
Cc1ccc(-n2c(O)c(C=Nc3ccccc3-c3n[nH]c(=S)[nH]c3=O)c3ccccc3c2=O)c(C)c1,-66.5,0.3,62.8*,22.9,-4.0,4.8
COc1ccc(NC(=O)CSc2nnc3ccc(-c4cccnc4)nn23)c(OC)c1,·,·,·,-1.5,·,·
Fc1ccccc1NC(=S)N1CCN(Cc2ccc3c(c2)OCO3)CC1,92.3*,-10.3,4.4,14.1,0.0,13.7
CC(C)c1ccc(S(=O)(=O)/N=C2\C=C(NS(=O)(=O)c3ccccc3)C(=O)c3ccccc32)cc1,·,·,·,10.9,·,·
Nc1nc(-c2ccco2)cs1,-46.7,6.0,19.7,9.7,-2.0,1.2
O=C(CN1CCCc2ccccc21)NCc1ccc2c(c1)OCO2,-23.3,0.1,10.9,51.7*,-3.0,-10.2
COc1ccc(N2CCN(CC(=O)Nc3sccc3C#N)CC2)cc1,-50.3,3.4,24.1,9.6,-2.0,-7.2
CCc1cccc(CC)c1NC(=S)N1CCn2cccc2C1c1cccnc1 (configuration not stated),75.4*,1.8,17.0,8.4,22.0,-16.3
CC1CCN(C(=O)CN2C(=O)C(=O)N(C)C2=O)c2ccccc2S1 (configuration not stated),·,·,·,5.3,·,·
COc1ccc(CC(=O)n2[nH]c(=O)ccc2=O)cc1OC,-6.6,-11.1,75.2*,15.8,·,-18.7
O=C(CN1C(=O)S/C(=C\C=C\c2ccccc2)C1=O)Nc1ccc(O)cc1,8.0,-23.8,54.8*,10.3,-6.0,-1.8
O=C(COC(=O)CCNS(=O)(=O)c1ccc2c(c1)OCCO2)NC1CCCc2ccccc21 (configuration not stated),75.6*,-1.5,3.7,-0.1,-47.0,-26.7
CC(CCc1ccco1)NC(=O)c1cccc2c1C(=O)N(C1CCCCC1)C2 (configuration not stated),-11.6,-7.7,9.9,-7.4,1.0,-6.4
COc1cccc(-n2nnc3c(=O)n(CC(=O)NC4CCCC4)cnc32)c1,9.5,-2.2,52.0*,-1.5,-3.0,-5.3
CCCCN(CCCNC(=O)CN1C(=O)COc2ccc(S(=O)(=O)N3CCC(C)CC3)cc21)Cc1ccccc1,·,·,·,0.9,·,·
CCN(CC(=O)NCc1ccc(Cl)cc1)C(=O)C1CCN(S(=O)(=O)c2ccc(OC)c(OC)c2)CC1,·,·,·,3.5,·,·
O=C(NCc1cccnc1)/C(=C\c1ccc(-c2ccc(Br)cc2)o1)S(=O)(=O)c1ccccc1,52.1*,-10.3,39.3,2.3,4.0,0.1
CCN(CC(=O)Nc1ccc(NC(C)=O)cc1)C(=O)Cc1ccc(S(=O)(=O)N2CCOCC2)s1,·,·,·,-11.1,·,·
N#CC1(C#N)CC(C=O)=C(N)C1(C#N)CC(=O)C12CC3CC(CC(C3)C1)C2 (configuration not stated),-11.2,-5.0,6.5,-0.8,-3.0,142.1*
CCOC(=O)c1ccc(NC(=O)CN2CCN(C(=O)C3CCCO3)CC2)cc1 (configuration not stated),·,·,·,-0.7,·,·
O=C(Nc1ccc(Cl)cc1)c1cc2c(cc1O)[nH]c1ccccc12,34.1,12.4,61.5*,-0.5,·,-3.2
SMILES,Mcl1-Bid inh,RBBP9 inhibitor,Mcl1 Noxa PPI,MCL1-BIM inh,Bim-Mcl-1,EBV gp42 block
COc1ccc(C2C(C#N)=C(C)NC3=C2S(=O)(=O)c2ccccc23)cc1 (configuration not stated),-3.3,-0.5,6.5,5.1,48.0*,6.7
O=C(NCC(=O)N1CCC(Cc2ccccc2)CC1)c1ccc(Cl)cc1,·,·,·,-9.5,·,·
O=C(NC1CCCCC1)c1sc(=S)n2c1[nH]c(=O)c1ccccc12,30.3,-6.4,75.7*,18.2,-1.0,2.6
Cc1ccc(C(=O)O)cc1NC(=S)NC(=O)c1ccc(-c2ccc(Cl)cc2)o1,-10.1,-8.5,31.4,-2.5,·,-1.0
O=C(Nc1ccc2nc(-c3ccc4nc[nH]c4c3)[nH]c2c1)c1cccs1,-6.1,-6.9,79.5*,9.4,21.0,42.4
CC(=O)NC1C(=O)N=C(SCC(=O)NC(C)c2ccccc2)NC1=O (configuration not stated),55.5*,-3.1,25.2,3.1,-1.0,-18.9
CSCCC(NC(=O)c1ccccc1)C(=O)NCCCSc1ccccc1 (configuration not stated),·,·,·,2.4,·,·
COc1ccc(C2=Nn3c(nnc3-c3ccco3)SC2)cc1,-10.0,0.4,7.7,6.2,8.0,-1.7
Nc1nn2cc(-c3ccc(Br)cc3)nc2c2ccccc12,8.8,-5.7,17.0,2.1,·,-1.4
